Tests used:
[1] = Drug level in human urine treated with [14C]SB-649868 at 30 mg, po single dose after 0 to 72 hrs by HPLC-MSn analysis; details: in vivo, 0-72 h
Plasma [2] = test: Drug level in human plasma assessed as radioactivity treated with [14C]SB-649868 at 30 mg, po single dose after 3 hrs by HPLC-MSn analysis; assay type: ADME, organism-based; set-up: dosed compound name [14C]SB-649868; details: in vivo
In short: (§1)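 Plasma taken 3, 12, 24 and 48 h after one oral 30 mg [14C] dose, extracted, and run on radio-HPLC: C8 column, 45 mM ammonium acetate pH 3.8 and acetonitrile gradient, 1 ml/min. Fractions collected into scintillant plates and counted 5 min. Extraction recovery measured; data corrected when recovery was <85%. Values are % of plasma radioactivity, BQL 1%; n=7 at 3 and 12 h.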

Plasma [3] = test: Drug level in human plasma assessed as radioactivity treated with [14C]SB-649868 at 30 mg, po single dose after 12 hrs by HPLC-MSn analysis; assay type: ADME, organism-based; set-up: dosed compound name [14C]SB-649868; details: in vivo
In short: as §1

Plasma [4] = test: Drug level in human plasma assessed as radioactivity treated with [14C]SB-649868 at 30 mg, po single dose after 24 hrs by HPLC-MSn analysis; assay type: ADME, organism-based; set-up: dosed compound name [14C]SB-649868; details: in vivo
In short: as §1

Plasma [5] = test: Drug level in human plasma assessed as radioactivity treated with [14C]SB-649868 at 30 mg, po single dose after 48 hrs by HPLC-MSn analysis; assay type: ADME, organism-based; set-up: dosed compound name [14C]SB-649868; details: in vivo
In short: as §1

[6] = Drug level in human feces treated with [14C]SB-649868 at 30 mg, po single dose by HPLC-MSn analysis; details: in vivo
Homo sapiens [7] = test: Total drug excretion in human at 30 mg, po single dose measured at 0 to 120 hrs; assay type: ADME, organism-based; set-up: dosed compound name [14C]SB-649868; details: in vivo
In short: (§2)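 After one oral 30 mg [14C] dose in eight healthy men, urine was collected at 0–6, 6–12 and 12–24 h, then every 24 h to 216 h. Feces were collected every 24 h to 216 h and homogenized 1:1 with water. Radioactivity was counted by LSC in triplicate aliquots. Results given as cumulative % of dose, mean (S.D.).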

Homo sapiens [8] = test: Total drug excretion in human at 30 mg, po single dose measured at 0 to 144 hrs; assay type: ADME, organism-based; set-up: dosed compound name [14C]SB-649868; details: in vivo
In short: as §2

Homo sapiens [9] = test: Total drug excretion in human at 30 mg, po single dose measured at 0 to 168 hrs; assay type: ADME, organism-based; set-up: dosed compound name [14C]SB-649868; details: in vivo
In short: as §2

Homo sapiens [10] = test: Total drug excretion in human at 30 mg, po single dose measured at 0 to 192 hrs; assay type: ADME, organism-based; set-up: dosed compound name [14C]SB-649868; details: in vivo
In short: as §2

Homo sapiens [11] = test: Total drug excretion in human at 30 mg, po single dose measured at 0 to 216 hrs; assay type: ADME, organism-based; set-up: dosed compound name [14C]SB-649868; details: in vivo
In short: as §2

Homo sapiens [12] = test: AUC (0 to infinity) in human plasma assessed as total radioactivity at 30 mg, po single dose; assay type: ADME, organism-based; set-up: dosed compound name [14C]SB-649868; details: in vivo
In short: (§3)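 Eight healthy men given one oral capsule of [14C] drug, 30 mg (approx. 70 µCi), with 160 ml water. Blood in K-EDTA tubes from pre-dose to 96 h, chilled and spun at 4°C. Plasma read by LSC in triplicate 0.25 ml aliquots, quench-corrected and background-subtracted. Noncompartmental analysis: Cmax and tmax read from the data, t1/2 = ln2/λz, AUC by linear-up/log-down trapezoids. Geometric means.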

Homo sapiens [13] = test: AUC (0 to t) in human plasma assessed as total radioactivity at 30 mg, po single dose; assay type: ADME, organism-based; set-up: dosed compound name [14C]SB-649868; details: in vivo
In short: as §3

Homo sapiens [14] = test: Cmax in human plasma assessed as total radioactivity at 30 mg, po single dose; assay type: ADME, organism-based; set-up: dosed compound name [14C]SB-649868; details: in vivo
In short: as §3

Homo sapiens [15] = test: Tmax in human plasma assessed as total radioactivity at 30 mg, po single dose; assay type: ADME, organism-based; set-up: dosed compound name [14C]SB-649868; details: in vivo
In short: as §3

Homo sapiens [16] = test: Apparent half life in human plasma assessed as total radioactivity at 30 mg, po single dose; assay type: ADME, organism-based; set-up: dosed compound name [14C]SB-649868; details: in vivo
In short: as §3

[17] = Drug excretion in human urine at 30 mg, po single dose measured at 0 to 6 hrs; assay type: ADME, organism-based; set-up: dosed compound name [14C]SB-649868; details: in vivo
In short: as §2

[18] = Drug excretion in human urine at 30 mg, po single dose measured at 0 to 12 hrs; assay type: ADME, organism-based; set-up: dosed compound name [14C]SB-649868; details: in vivo
In short: as §2

[19] = Drug excretion in human urine at 30 mg, po single dose measured at 0 to 24 hrs; assay type: ADME, organism-based; set-up: dosed compound name [14C]SB-649868; details: in vivo
In short: as §2

[20] = Drug excretion in human urine at 30 mg, po single dose measured at 0 to 48 hrs; assay type: ADME, organism-based; set-up: dosed compound name [14C]SB-649868; details: in vivo
In short: as §2

[21] = Drug excretion in human urine at 30 mg, po single dose measured at 0 to 72 hrs; assay type: ADME, organism-based; set-up: dosed compound name [14C]SB-649868; details: in vivo
In short: as §2

[22] = Drug excretion in human urine at 30 mg, po single dose measured at 0 to 96 hrs; assay type: ADME, organism-based; set-up: dosed compound name [14C]SB-649868; details: in vivo
In short: as §2

[23] = Drug excretion in human urine at 30 mg, po single dose measured at 0 to 120 hrs; assay type: ADME, organism-based; set-up: dosed compound name [14C]SB-649868; details: in vivo
In short: as §2

[24] = Drug excretion in human urine at 30 mg, po single dose measured at 0 to 144 hrs; assay type: ADME, organism-based; set-up: dosed compound name [14C]SB-649868; details: in vivo
In short: as §2

[25] = Drug excretion in human urine at 30 mg, po single dose measured at 0 to 168 hrs; assay type: ADME, organism-based; set-up: dosed compound name [14C]SB-649868; details: in vivo
In short: as §2

[26] = Drug excretion in human urine at 30 mg, po single dose measured at 0 to 192 hrs; assay type: ADME, organism-based; set-up: dosed compound name [14C]SB-649868; details: in vivo
In short: as §2

[27] = Drug excretion in human urine at 30 mg, po single dose measured at 0 to 216 hrs; assay type: ADME, organism-based; set-up: dosed compound name [14C]SB-649868; details: in vivo
In short: as §2

[28] = Drug excretion in human feces at 30 mg, po single dose measured at 0 to 24 hrs; assay type: ADME, organism-based; set-up: dosed compound name [14C]SB-649868; details: in vivo
In short: as §2

[29] = Drug excretion in human feces at 30 mg, po single dose measured at 0 to 48 hrs; assay type: ADME, organism-based; set-up: dosed compound name [14C]SB-649868; details: in vivo
In short: as §2

[30] = Drug excretion in human feces at 30 mg, po single dose measured at 0 to 72 hrs; assay type: ADME, organism-based; set-up: dosed compound name [14C]SB-649868; details: in vivo
In short: as §2

[31] = Drug excretion in human feces at 30 mg, po single dose measured at 0 to 96 hrs; assay type: ADME, organism-based; set-up: dosed compound name [14C]SB-649868; details: in vivo
In short: as §2

[32] = Drug excretion in human feces at 30 mg, po single dose measured at 0 to 120 hrs; assay type: ADME, organism-based; set-up: dosed compound name [14C]SB-649868; details: in vivo
In short: as §2

[33] = Drug excretion in human feces at 30 mg, po single dose measured at 0 to 144 hrs; assay type: ADME, organism-based; set-up: dosed compound name [14C]SB-649868; details: in vivo
In short: as §2

[34] = Drug excretion in human feces at 30 mg, po single dose measured at 0 to 168 hrs; assay type: ADME, organism-based; set-up: dosed compound name [14C]SB-649868; details: in vivo
In short: as §2

[35] = Drug excretion in human feces at 30 mg, po single dose measured at 0 to 192 hrs; assay type: ADME, organism-based; set-up: dosed compound name [14C]SB-649868; details: in vivo
In short: as §2

[36] = Drug excretion in human feces at 30 mg, po single dose measured at 0 to 216 hrs; assay type: ADME, organism-based; set-up: dosed compound name [14C]SB-649868; details: in vivo
In short: as §2

Homo sapiens [37] = test: Total drug excretion in human at 30 mg, po single dose measured at 0 to 6 hrs; assay type: ADME, organism-based; set-up: dosed compound name [14C]SB-649868; details: in vivo
In short: (§4)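 Healthy male volunteers (n=8) given single oral 30 mg (approx. 70 µCi) [14C]-labelled dose in a capsule with 160 ml water. Urine collected pre-dose, 0–6, 6–12, 12–24 h, then 24 h intervals to 216 h; feces at 24 h intervals to 216 h, homogenized 1:1 with water. Triplicate aliquots counted by LSC with quench correction and background subtraction; cumulative excretion expressed as % of dose.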

Homo sapiens [38] = test: Total drug excretion in human at 30 mg, po single dose measured at 0 to 12 hrs; assay type: ADME, organism-based; set-up: dosed compound name [14C]SB-649868; details: in vivo
In short: as §2

Homo sapiens [39] = test: Total drug excretion in human at 30 mg, po single dose measured at 0 to 24 hrs; assay type: ADME, organism-based; set-up: dosed compound name [14C]SB-649868; details: in vivo
In short: as §2

Homo sapiens [40] = test: Total drug excretion in human at 30 mg, po single dose measured at 0 to 48 hrs; assay type: ADME, organism-based; set-up: dosed compound name [14C]SB-649868; details: in vivo
In short: as §2

Homo sapiens [41] = test: Total drug excretion in human at 30 mg, po single dose measured at 0 to 72 hrs; assay type: ADME, organism-based; set-up: dosed compound name [14C]SB-649868; details: in vivo
In short: as §4

Homo sapiens [42] = test: Total drug excretion in human at 30 mg, po single dose measured at 0 to 96 hrs; assay type: ADME, organism-based; set-up: dosed compound name [14C]SB-649868; details: in vivo
In short: as §4

Cc1nc(C(=O)N2CCCC[C@H]2CNC(=O)c2cccc3oc(O)cc23)c(-c2ccc(F)cc2)s1
Compound recovery [1]: 0.6%

Cc1nc(C(=O)N2CCCC[C@H]2CN)c(-c2ccc(F)cc2)s1
Compound recovery (Plasma [2]): 1.3% | Compound recovery (Plasma [3]): 1% | Compound recovery (Plasma [4]): 1.9% | Compound recovery (Plasma [5]): 3% | Compound recovery [6]: 1.5% | Compound recovery [1]: 0.6%

Cc1nc(C(=O)N2CCCC[C@H]2CN2C(=O)c3cccc(O)c3CC2O)c(-c2ccc(F)cc2)s1 (some centres undefined)
Compound recovery (Plasma [2]): 6% | Compound recovery (Plasma [3]): 16.8% | Compound recovery (Plasma [4]): 19.3% | Compound recovery (Plasma [5]): 15.1% | Compound recovery [6]: 2.6% | Compound recovery [1]: 0.2%

C[14c]1nc(C(=O)N2CCCC[C@H]2CNC(=O)c2cccc3occc23)c(-c2ccc(F)cc2)s1
Radiolabel recovery (Homo sapiens [7]): 87.3% | Radiolabel recovery (Homo sapiens [8]): 88.7% | Radiolabel recovery (Homo sapiens [9]): 89.7% | Radiolabel recovery (Homo sapiens [10]): 90.5% | Radiolabel recovery (Homo sapiens [11]): 91.1% | Radiolabel recovery (Homo sapiens [12]): 37.3 ugequiv.hr/ml | Radiolabel recovery (Homo sapiens [13]): 31 ugequiv.hr/ml | Radiolabel recovery (Homo sapiens [14]): 1.66 ugequiv/ml | Radiolabel recovery (Homo sapiens [15]): 4 h | Radiolabel recovery (Homo sapiens [16]): 39.3 h | Radiolabel recovery [17]: 2.3% | Radiolabel recovery [18]: 5.9% | Radiolabel recovery [19]: 8.9% | Radiolabel recovery [20]: 10.7% | Radiolabel recovery [21]: 11.3% | Radiolabel recovery [22]: 11.6% | Radiolabel recovery [23]: 11.7% | Radiolabel recovery [24]: 11.9% | Radiolabel recovery [25]: 11.9% | Radiolabel recovery [26]: 12% | Radiolabel recovery [27]: 12% | Radiolabel recovery [28]: 1.9% | Radiolabel recovery [29]: 36.8% | Radiolabel recovery [30]: 60% | Radiolabel recovery [31]: 69.6% | Radiolabel recovery [32]: 75.6% | Radiolabel recovery [33]: 76.8% | Radiolabel recovery [34]: 77.7% | Radiolabel recovery [35]: 78.5% | Radiolabel recovery [36]: 79.1% | Radiolabel recovery (Homo sapiens [37]): 2.3% | Radiolabel recovery (Homo sapiens [38]): 5.9% | Radiolabel recovery (Homo sapiens [39]): 10.8% | Radiolabel recovery (Homo sapiens [40]): 47.5% | Radiolabel recovery (Homo sapiens [41]): 71.3% | Radiolabel recovery (Homo sapiens [42]): 81.2%

Source: ChEMBL document CHEMBL3525942, “Disposition and metabolism of [14C]SB-649868, an orexin 1 and 2 receptor antagonist, in humans” (Drug Metab Dispos, 2011)
